Legend:
Type in all cases: functional, cell-based
[1] = Cytotoxicity against human CaEs17 cells after 72 hrs by MTT assay; settings: CaEs17, 72 h
Summary of the method: (§1)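 K562, CaEs-17, Bel-7402 and MGC-803 cells in log phase seeded at 5 × 10⁴ cells/mL, incubated with or without test compounds at 37 °C, 5% CO₂; after 72 h MTT (5 mg/mL stock) added for 4 h, formazan dissolved in DMSO, OD read at 490 nm. Negative reference 0.1% DMSO, Taxol positive control. IC50 as mean ± S.D. of three independent experiments.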

Bel-7402 = assay: Cytotoxicity against human Bel7402 cells after 72 hrs by MTT assay; settings: Bel-7402, 72 h; summary of the method: as §1
MGC-803 = assay: Cytotoxicity against human MGC803 cells after 72 hrs by MTT assay; settings: MGC-803, 72 h; summary of the method: as §1
K562 = assay: Cytotoxicity against human K562 cells after 72 hrs by MTT assay; settings: K562, 72 h; summary of the method: as §1

| Structure (SMILES) | IC50 [1] [nM] | IC50 (Bel-7402) [nM] | IC50 (MGC-803) [nM] | IC50 (K562) [nM] |
| --- | --- | --- | --- | --- |
| C=C1C(=O)[C@@]23C(=O)O[C@H]4CCC(C)(C)[C@H]5[C@H](O)OC[C@@]45[C@@H]2CC[C@@H]1[C@H]3OC(C)=O | 1590 | 1970 | 1990 | 1110 |
| C=C1C(=O)[C@@]23C(=O)O[C@H]4CCC(C)(C)[C@H]5[C@H](O)OC[C@@]45[C@@H]2CC[C@@H]1[C@H]3O | – | – | 14200 | – |
| C=C1C(=O)[C@@]23C(=O)O[C@H]4CCC(C)(C)[C@H]5[C@H](O)OC[C@@]45[C@@H]2CC[C@@H]1[C@H]3OC(=O)c1ccc([N+](=O)[O-])cc1 | 580 | 1010 | 640 | 260 |
